Experimental data gathered from unrelated publications.
Protocols differ between the studies behind these lines.
MTNR1A: Melatonin receptor type 1A (MTNR1A, Homo sapiens, UniProt P48039)
FLT3: Receptor-type tyrosine-protein kinase FLT3 (FLT3, Homo sapiens, UniProt P36888)

SMILES | target | assay | conditions | measurement | result
COc1ccc(CN(C)C(=O)c2cc(F)c[nH]2)cc1O | MTNR1A | cAMP, agonist, luciferase |  | EC50 | 21.1 nM
NC(=O)c1ccc(Nc2nccc(NC3CCCCC3)n2)cc1 | FLT3 | enzyme activity, inhibitor |  | IC50 | 14 nM
Cc1cc(Nc2cc3ncccc3c(N[C@@H]3C[C@H]4CC[C@@H](C3)N4CCC#N)n2)n[nH]1 | FLT3 | binding, competition with immobilised ligand |  | Kd | 40 nM
c1ccc(-c2cccc(Nc3nccc(NC4CCCCC4)n3)c2)nc1 | FLT3 | enzyme activity, inhibitor |  | IC50 | 1710 nM
CCc1ccc2scc(CCNC(C)=O)c2c1 | MTNR1A | β-arrestin recruitment, agonist |  | EC50 | 12 nM
Cc1cnc(-c2ccc(-c3ccc(NC(=O)Nc4c(F)cc(F)cc4F)cc3F)c3c2C(=O)NC3)[nH]1 | Tyrosine-protein kinase receptor Tie-1 (TIE1, Homo sapiens, UniProt P35590) | binding, competition with immobilised ligand |  | Kd | 18 nM
COc1ccc(Br)c(CNc2cccnc2)c1 | MTNR1A | cell-free assay |  | Ki | 347 nM
CC(C)Nc1ccnc(Nc2cccc(-c3cnccn3)c2)n1 | FLT3 | enzyme activity, inhibitor |  | IC50 | 11 nM
COc1cc2c(CCNC(C)=O)c[nH]c2cc1I | MTNR1A | GTPγS binding, agonist, radiometric | cell membranes | EC50 | 10 nM
Cc1cc2nc3c(=O)[nH]c(=O)nc-3n(C[C@H](O)[C@H](O)[C@H](O)COP(=O)(O)OP(=O)(O)OC[C@H]3O[C@@H](n4cnc5c(N)ncnc54)[C@H](O)[C@@H]3O)c2cc1C | Annexin A7 (Homo sapiens, UniProt P20073) | binding | lysate | Kd | 30 nM
COc1ccc2ncn(CCNC(C)=O)c2c1 | MTNR1A | cAMP, agonist, TR-FRET |  | EC50 | 1120 nM
COC(=O)c1ccc(CSc2nnc(C3CC3)[nH]2)cc1 | MTNR1A | cAMP, agonist, luciferase |  | EC50 | 777 nM
